Bioassay records from PubChem BioAssay.
Compounds with a hit are over-represented: about 4.3% of the library has one in this group of screens.
Beta2AR agonist: beta2AR agonists driving receptor internalization, primary screen, cell-based, FAP fluorogen, flow cytometry. AID 504454, 2011. Am2.2-beta2AR cells. 340,000 compounds, 0.43% hits. Beta-2 adrenergic receptor (Homo sapiens), P07550. response, % (test concentration not listed);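 active means response above a set limit, near 3 SD of response in nonfluorescent compounds, cut at about 42% in these data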
Target sequence (P07550 whole entry, looked up): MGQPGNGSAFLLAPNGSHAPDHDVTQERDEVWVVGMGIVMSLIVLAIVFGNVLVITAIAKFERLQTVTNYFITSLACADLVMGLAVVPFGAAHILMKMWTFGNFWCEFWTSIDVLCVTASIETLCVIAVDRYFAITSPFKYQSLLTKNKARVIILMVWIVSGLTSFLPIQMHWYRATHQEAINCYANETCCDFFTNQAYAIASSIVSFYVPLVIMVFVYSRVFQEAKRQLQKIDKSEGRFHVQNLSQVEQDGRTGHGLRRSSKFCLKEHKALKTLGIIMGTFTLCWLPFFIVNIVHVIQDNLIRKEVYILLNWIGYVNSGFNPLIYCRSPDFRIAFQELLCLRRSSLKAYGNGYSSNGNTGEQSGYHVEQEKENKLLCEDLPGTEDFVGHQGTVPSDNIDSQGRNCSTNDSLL
TAAR1 antagonist: human TAAR1 antagonists, primary screen, Fluo-8 calcium fluorescence, CHO RD-HGA16 cells | Trace amine-associated receptor 1 (Homo sapiens), Q96RJ0 | 360,000 compounds, 1.5% hits | antagonist | inhibition, % at 3 µM;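 active means inhibition above a per-plate cutoff, the mean inhibition of test compounds on that plate plus 3 SD, cut at about 49% in these data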;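 further: 0% = DMSO plus EC80 beta-PEA response and 100% = DMSO alone without agonist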
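Material: CHO RD-HGA16 cells bearing hTAAR1; compound dosing: one-point dosing, 3 µM nominal final; schedule: dye loading 75 min at 37 °C, then 30 min room temperature; measured by: calcium fluorescence with Fluo-8; control set: vehicle and agonist controls; replication: n of 1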
TAAR1 ag: human TAAR1 agonists, primary screen, Fluo-8 calcium fluorescence, CHO RD-HGA16 cells; vehicle wells 0%, saturating PEA agonist 100%; 360,000 compounds, 0.99% hits; Trace amine-associated receptor 1 (Homo sapiens), Q96RJ0; AID 624467, 2012; activation, % at 3 µM;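 active means activation above the mean activation of all test compounds in the run plus 3 SD, cut at about 38% in these data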
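System: CHO RD-HGA16 cells carrying human TAAR1 plus Gα16; Incubation: 17-24 h seeding, 75 min 37 °C dye, 30 min RT; Measured by: Fluo-8 fluorescence, 5 s baseline then 140 s kinetic read; Control set: DMSO and PEA EC100; Replication: single well for each compound.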
m5-HT2A agonist: mouse Htr2a agonists via beta-arrestin recruitment, primary screen, cell-based, luminescence | CHO-K1 mHTR2A beta-arrestin complementation; percent of 30 µM serotonin response | activation, % at 7.6 µM | 360,000 compounds, 0.66% hits | AID 624169, 2012;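 active means activation above a run cutoff, the mean activation of all tested compounds plus 3 SD, cut at about 14% in these data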;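 further: 0% = plate median of compound wells and 100% = 30 µM serotonin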
MC4R ag barr: MC4R agonists recruiting beta-arrestin, primary screen, cell-based, luminescence, agonist arm of biased-ligand search; 360,000 compounds, 0.98% hits; activation, % at 8.9 µM; U2OS MC4R beta-arrestin complementation; percent of melanotan II response, DMSO zero;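 active means activation above a per-plate cutoff, the mean activation of sample wells on that plate plus 3 SD, cut at about 8% in these data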
MC4R antagonist: MC4R antagonists of cAMP signaling, primary screen, cell-based, TR-FRET, antagonist arm of biased-ligand search | AID 540295, 2011 | MC4R-expressing cells, MTII-stimulated cAMP, LANCE TR-FRET | 360,000 compounds, 0.48% hits | inhibition, % at 6.5 µM | Melanocortin receptor 4 (Homo sapiens), P32245;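 active means inhibition above its plate's cutoff, the mean of tested wells on that plate plus 3 SD, cut at about 29% in these data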;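 further: 0% = Melanotan II alone and 100% = Melanotan II plus saturating MCL0020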
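System: U2OS-MC4R stable cell line; Technique: Eu-cAMP/anti-cAMP TR-FRET, emission 671 nm; Repeats: single well per compound; Also added: Melanotan II; Dosing: one concentration, 6.5 µM nominal; Schedule: 30-min compound, 1-h challenge, 1-h detection, room temperature.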
TAAR1 ag confirm: human TAAR1 agonists, retest of hits, confirmation, Fluo-8 calcium fluorescence, CHO RD-HGA16 cells; shares compounds with TAAR1 ag; scaled: DMSO 0%, maximal phenethylamine 100%; activation, % at 3 µM; 2,400 compounds, 82% hits; AID 651783, 2012;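 active means activation above a cutoff set at the run's mean compound activation plus 3 SD, cut at about 39% in these data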
Ga16 nonsel ag: nonselective calcium mobilization agonists, CHO-Ga16 cells, counter-screen for hTAAR1 agonist project, cell-based, fluorescence, CHO-Ga16 parental line | shares compounds with TAAR1 ag | Fluo-8 calcium fluorescence; normalized to maximal ATP response, DMSO zero | activation, % at 3 µM | 2,400 compounds, 50% hits | AID 651787, 2012;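 active means activation above the run cutoff, the mean activation over all tested wells plus 3 SD, cut at about 12% in these data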;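 further: 0% = DMSO wells and 100% = maximal ATP response on the peak over basal ratio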
TAAR1 desensitize: TAAR1 desensitization by agonist hits, confirmation, counter-screen for TAAR1 agonist project, cell-based, fluorescence, tachyphylaxis; shares compounds with TAAR1 ag; CHO RD-HGA16 hTAAR1, Fluo-8 calcium, beta-PEA response inhibition; inhibition, % at 3 µM; 2,400 compounds, 46% hits; AID 651951, 2012;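 active means inhibition above the run cutoff, the mean inhibition of all test compounds plus 3 SD, cut at about 49% in these data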;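 further: beta-PEA stimulus applied at its EC80; loss of beta-PEA calcium signal after compound pretreatment read as receptor desensitization; 0% = DMSO with beta-PEA at EC80 and 100% = DMSO alone without agonist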
Ga16 nonsel ant: inhibition of ATP-evoked calcium response in CHO-Ga16 cells, counter-screen for TAAR1 agonist project, cell-based, fluorescence; inhibition, % at 3 µM; AID 651952, 2012; shares compounds with TAAR1 ag; 2,400 compounds, 39% hits; CHO-Ga16 ATP-induced calcium, Fluo-8 fluorescence;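 active means inhibition above the plate's mean compound inhibition plus 3 SD, computed per plate, cut at about 22% in these data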;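 further: 0% = EC80 ATP with DMSO and 100% = DMSO wells without ATP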
Active calls of the source: *; . = no result shown; ! = not confirmed by another sample.

SMILES | Beta2AR agonist | TAAR1 antagonist | TAAR1 ag | m5-HT2A agonist | MC4R ag barr | MC4R antagonist | TAAR1 ag confirm | Ga16 nonsel ag | TAAR1 desensitize | Ga16 nonsel ant
Cc1c(C=NNc2ccccc2)[nH]c(=O)[nH]c1=O | -11 | 2 | 58* | 3 | -1 | -26 | 72* | 3 | 36 | 11
CC(C)OC(=O)c1ccc(NC(=O)c2ccccc2)cc1 | 9 | 0 | 9 | -2 | 0 | -15 | . | . | . | .
COc1ccc(NC(=O)Nc2ccc3c(c2)C(=O)N([C@H](C)CO)C[C@H](C)[C@@H](CN(C)S(=O)(=O)c2ccccc2)O3)cc1 | 0 | 18 | 8 | 7 | -1 | -1 | . | . | . | .
COCCCn1c(O)c(/C=C2\N=C(C#N)C(=Nc3ccc(C)cc3)O2)sc1=S | -312 | 74* | 52* | -1 | 0 | 2 | 20 | 15* | 10 | 25*
CN(NS(=O)(=O)c1ccc(Cl)cc1)c1ncc(C(F)(F)F)cc1Cl | -5 | 20 | 1 | -2 | 5 | 12 | . | . | . | .
COc1ccc(-c2nc(CC(=O)Nc3cccc(S(=O)(=O)NC4=NCCC4)c3)cs2)cc1 | -3 | -14 | 4 | -2 | 0 | 2 | . | . | . | .
N=C1N(/N=C/c2ccccc2)C(=Nc2ccccc2)C(=S)N1c1ccccc1 | -4 | 12 | 46* | -4 | -1 | 1 | 4 | -1 | 26 | 14
COc1cccc(NC(=O)N2CCc3ccccc3C2)c1 | -2 | -1 | 46* | -1 | -6 | -1 | 53* | 1 | 14 | 10
O=C(CNC(=O)c1ccccc1)c1ccccc1 | -4 | 10 | 5 | 2 | 0 | 2 | . | . | . | .
C[C@H]1CN[C@@H](CCO)/C1=C\c1ccccc1 | -10 | -2 | 43* | 2 | 2 | 22 | 53* | 1 | 29 | 10
COc1cc(OC)cc(C(=O)NCCS(=O)(=O)N2CCN(Cc3ccccc3)CC2)c1 | -4 | -14 | 0 | 2 | -1 | 23 | . | . | . | .
COc1ccc(-c2ccc(C(=O)Nc3cccc(N(C)C)c3)c3occc23)c(C)c1 | . | -4 | 0 | 3 | 1 | 11 | . | . | . | .
